Activity calls are given as the source filed them.

Data set [1] is described as follows: Cytotoxicity against mouse Hepa-1c1c7 cells. The format is functional, cell-based.
For data set [2], the species on record is Mus musculus. The data set can be described thus: Induction of quinone reductase in mouse Hepa1c1c7 cells. The format is cell-based. A digest of the protocol:
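Phase II enzyme induction was measured in murine Hepa 1c1c7 hepatoma cells by a standard quinone reductase procedure. L-sulforaphane served as the positive control. Values are CD, the concentration that doubles quinone reductase activity, given as mean ± SD of three independent experiments.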

The nature of data set [3]: Chemopreventive index, ratio of IC50 for mouse Hepa1c1c7 cells to CD for quinone reductase in mouse Hepa1c1c7 cells.
The test system of data set [4] is 697. In words: Cytotoxicity against human 697 cells after 72 hrs by MTS assay. Type of data set: functional, cell-based. The settings on record: Homo sapiens, 697, 72 h. A digest of the protocol: (§1)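 697 (DSMZ) and Raji (ATCC) cells at 200,000 cells/mL; compounds from 2 mM DMSO stock, diluted in 10% DMSO, eight three-fold dilutions giving final 10 to 0.005 µM plus 0; final DMSO 0.5%; vincristine sulfate 25 nM positive control. Quadruplicate wells, 48 and 72 h, 37°C, 5% CO2; MTS read-out; IC50 = 50% growth inhibition, mean ± SD of three independent experiments.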
(Tetrazolium dyes change colour on reduction, which living cells bring about.)

Data set [5] in a line: Cytotoxicity against human CCD-112CoN cells by SRB assay. The format is cell-based. A digest of the protocol:
(§2)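 Normal colon CCD-112CoN cells tested by SRB assay alongside HT-29; IC50 (50% growth inhibition) as mean ± SD of triplicate; paclitaxel positive control; fold selectivity = IC50 in CCD-112CoN divided by IC50 in HT-29.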
On the technique in general: In SRB staining, fixed cells bind dye roughly in proportion to their protein.

Data set [6] is described as follows: Selectivity ratio of IC50 for human CCD-112CoN cells to IC50 for human HT29 cells. Type of data set: ADME, cell-based, HT-29. The following applies: CCD-112CoN cells versus HT29 cells, read-out: Ratio IC50. The method, boiled down:
as §2

Data set [7] concerns Mus musculus. In words: Toxicity in immunodeficient NCr nu/nu mouse at 0.5 to 2 mg/kg, ip qd. The format is organism-based. The arrangement: dose 0.5-2 mg/kg, route intraperitoneal. The following applies: in vivo.
In data set [8] the test system is Raji. In words: Cytotoxicity against human Raji cells after 72 hrs by MTS assay. Type of data set: functional, cell-based. A digest of the protocol:
as §1

For data set [9], the system named is HT-29. In words: Antitumor activity against human HT-29 cells in hollow fiber implanted in immunodeficient NCr nu/nu mouse assessed as reduction in cell growth at 0.5 to 2 mg/kg, ip qd.
The subject of data set [10] is Raji. The data set can be described thus: Cytotoxicity against human Raji cells after 48 hrs by MTS assay. Type of data set: functional, cell-based. The method, boiled down:
as §1

A further data set concerns MDA-MB-435. In words: Antitumor activity against human MDA-MB-435 cells in hollow fiber implanted in immunodeficient NCr nu/nu mouse assessed as reduction in cell growth at 2 mg/kg, ip qd. The settings on record: route intraperitoneal. Set-up: scale not given: the % may be the effect or the level left. The format is functional.
In data set [11] the test system is HT-29. The data set can be described thus: Cytotoxicity against human HT-29 cells after 72 hrs by SRB assay. Type of data set: functional, cell-based. The settings on record: HT-29, 72 h. The method, boiled down: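 HT-29 colon cancer cells, sulforhodamine B assay, 72 h; paclitaxel positive control; IC50 defined as concentration inhibiting 50% cell growth, mean ± SD from a triplicate.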

Data set [12] has as its system 697. In words: Cytotoxicity against human 697 cells after 48 hrs by MTS assay. The format is functional, cell-based. The settings on record: Homo sapiens, 697, 48 h. A digest of the protocol:
as §1

Data set [13] deals with Mus musculus. In words: Toxicity in immunodeficient NCr nu/nu mouse at 5 to 30 mg/kg, ip qd. Type of data set: organism-based. Set-up: dose 5-30 mg/kg, route intraperitoneal. The following applies: in vivo. The method, boiled down: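 Female NCr nu/nu mice with ip and sc hollow fibers (HT-29, MCF-7, MDA-MB-435 cells) given compound in 30% cyclodextrin ip once daily at 5, 10, 15, 30 mg/kg; bortezomib 1 mg/kg ip daily in 30% cyclodextrin as positive control; lethality monitored after each injection.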

The subject of data set [14] is 697. The data set can be described thus: Induction of cell death in human 697 cells at 10 uM after 48 to 72 hrs using propidium iodide staining by flow cytometry. The format is functional. A digest of the protocol:
(§3)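 697 cells at 200,000 cells/mL treated at final 10, 1.11, 0.123, 0.014, 0 µM (from 2 mM stock, 10% DMSO dilutions, final DMSO 0.5%) for 48 and 72 h; vincristine 25 and 5 nM positive control. Same dilutions run in parallel by MTS and by propidium iodide: cells pelleted, resuspended in PI/PBS, 15 min dark at room temperature, flow cytometry; three independent experiments.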
A general note: In flow cytometry, cells or beads pass a laser one at a time.

Data set [15] concerns 697. The data set can be described thus: Cytostatic activity against human 697 cells assessed as reduction in cell viability at 0.014 to 10 uM after 48 to 72 hrs by MTS assay. Type of data set: functional, cell-based. A digest of the protocol:
as §3

In general, IC50 refers to the concentration needed to halve the response being measured. Turning to `COc1ccc2c(c1C1=COC(C)(C)C1=O)O[C@H](c1ccccc1)CC2=O` [(2S)-2,3-DIHYDROTEPHROGLABRIN], it took 23.1 µM to reach half-maximal inhibition in [1] (IC50). The compound also returned a CD in the data set listed under Mus musculus [2] of 6.4 µM. Also, the Ratio in [3] is listed as 3.6.
Take `C=C(C)[C@H]1Cc2c(ccc3c2O[C@@H]2COc4cc(OC)c(OC)cc4[C@]2(O)C3=O)O1` [ROTENOLONE]: the concentration for half-maximal inhibition (IC50) in the data set on 697 [4] is 0.5 µM; in data set [5] it was 102 µM; in the data set with Raji [8], 2.4 µM; in data set [1] it was 0.2 µM; in the data set with Raji [10], 5.6 µM; in the data set on HT-29 [11], 0.1 µM. In addition, the IC50 in the data set with 697 [12] turned out to be 0.7 µM. The selectivity ratio in [6] was 1020. Besides, the Activity entry with Mus musculus [7] is “Non-toxic”; with MDA-MB-435, 20%; in the data set with Mus musculus [13], “Toxic”. Besides, in the data set with HT-29 [9], the result was inactive. Besides, the CD in the data set listed under Mus musculus [2] amounted to 0.4 µM. Also, the Ratio in [3] is given as 0.6.
In the case of `CC(=O)O[C@H]1C(=O)[C@@]2(C)[C@H]([C@H](OC(=O)c3ccccc3)[C@]3(O)C[C@H](OC(=O)[C@H](O)[C@@H](NC(=O)c4ccccc4)c4ccccc4)C(C)=C1C3(C)C)[C@]1(OC(C)=O)CO[C@@H]1C[C@@H]2O` [PACLITAXEL], the IC50 in data set [5] was 23 µM; with HT-29 [11], 0.0006 µM. Further, the selectivity ratio in [6] is 38300.
As to `COc1cc2c(c3c1C(=O)C[C@@H](c1ccccc1)O3)[C@H]1[C@@H](O2)OC(C)(C)[C@@H]1OC(C)=O` (stereo in doubt; 2) [listing 1 of 2 here], the CD in the data set filed under Mus musculus [2] was found to be 0.2 µM.
In [1], `COc1cc2c(c(O)c1C(=O)/C=C/c1ccccc1)[C@H]1[C@@H](O2)OC(C)(C)[C@@H]1OC(C)=O` [TEPHROPURPURIN] came in with an IC50 of 18.1 µM. The compound also displayed a CD in the data set listed under Mus musculus [2] of 0.8 µM. Moreover, the Ratio in data set [3] is on record as 23.9.
Regarding `C=C(C)[C@H]1Cc2c(ccc3c2O[C@@H]2COc4cc(OC)c(OC)cc4[C@@H]2C3=O)O1` [ROTENONE], the IC50 in the data set with 697 [4] is 0.3 µM; in data set [5], above 127 µM; in the data set on Raji [8] it was 1.1 µM; in [1], 0.7 µM; with Raji [10], 4.2 µM; with 697 [12], 0.3 µM. In addition, the selectivity ratio in [6] is above 423. In the data set listed under Mus musculus [2], this compound gave a CD of 0.8 µM. In addition, the Ratio in [3] was found to be 0.9.
On to `COc1cc2c(cc1OC)[C@]1(O)C(=O)c3ccc4c(c3O[C@@H]1CO2)C=CC(C)(C)O4` [TEPHROSIN], for which the IC50 in the data set with 697 [4] is 9 µM; with Raji [8], above 10 µM; in data set [1], 13.9 µM; in the data set with Raji [10], above 10 µM; in the data set on HT-29 [11], above 10 µM; in the data set with 697 [12], 5.4 µM. The Activity in the data set on 697 [14] turned out to be 24%. In the data set on 697 [15], the result was Active. The CD in the data set listed under Mus musculus [2] was found to be 0.4 µM. Further, the Ratio in [3] came out at 35.3.
Consider `COc1ccc2c(c1/C=C/C(C)(C)OC)O[C@H](c1ccccc1)CC2=O`, for which the half-maximal inhibitory concentration (IC50) in data set [1] is 49 µM. This compound yielded a CD in the data set listed under Mus musculus [2] of 8.3 µM. In data set [3], the Ratio amounted to 5.9.
`COc1cc2c(c3c1C(=O)C[C@@H](c1ccccc1)O3)[C@H]1[C@@H](O2)OC(C)(C)[C@@H]1OC(C)=O` (stereo in doubt; 5) came in with a CD in the data set listed under Mus musculus [2] above 10 µM.
On to `CC1(C)O[C@@H]2Oc3ccc(C(=O)/C=C/c4ccccc4)c(O)c3[C@@H]2[C@H]1O` [(+)-TEPHROSONE], for which the IC50 in data set [1] turned out to be 37.6 µM. In the data set filed under Mus musculus [2], this compound gave a CD of 3.8 µM. Moreover, the Ratio in [3] was 9.9.
In the case of `COc1ccc2c(c1/C=C/C(C)(C)O)O[C@H](c1ccccc1)CC2=O`, inhibition in data set [1] was half-maximal at 47.4 µM (IC50). This compound returned a CD in the data set filed under Mus musculus [2] of 4.2 µM. Further, the Ratio in [3] was determined as 11.3.
In turn, `C[S@+]([O-])CCCCN=C=S` [L-SULFORAPHANE] had an IC50 in data set [1] of 12.1 µM. The same compound registered a CD in the data set filed under Mus musculus [2] of 0.5 µM. Also, the Ratio in data set [3] was 23.9.
As for `COc1cc2c(c3c1C(=O)C[C@@H](c1ccccc1)O3)[C@H]1[C@@H](O2)OC(C)(C)[C@@H]1OC(C)=O` (stereo in doubt; 2) [listing 2 of 2 here], the IC50 in [1] came to 63.9 µM. The Ratio in data set [3] stood at 376.7.

These data come from ChEMBL document CHEMBL2406953, “Bioactive constituents of Indigofera spicata” (J Nat Prod, 2013).
